Measured values from ChEMBL document CHEMBL1133529, “Solid-phase synthesis and biological evaluation of a combinatorial library of philanthotoxin analogues” (J Med Chem, 2000).

How the values were obtained:
[1] = target: T1, Acetylcholine receptor; alpha1/beta1/delta/gamma (Homo sapiens, UniProt P02708+P07510+P11230+Q07001); assay: Antagonist activity at human muscle-type nAChR (embryonic muscle) expressed in TE671 cells; (end value).; format: functional, cell-based, TE-671
Method in brief: (§1)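 Whole-cell patch clamp of TE671 cells (embryonic muscle-type nAChR) at 17-23 °C. Pipette: 140 mM CsCl, 1 mM CaCl2, 11 mM EDTA, 5 mM HEPES pH 7.2. Compound co-applied with 10 µM acetylcholine as 1-s pulses ≥30 s apart; IC50 from peak and end currents.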

[2] = target: T1, Acetylcholine receptor; alpha1/beta1/delta/gamma; assay: Antagonist activity at human muscle-type nAChR (embryonic muscle) expressed in TE671 cells; (peak value).; format: functional, cell-based, TE-671; method in brief: as §1
[3] = Tested for antagonist activity on non-NMDAR (expressed in Xenopus Oocytes) from rat brain mRNA.; format: functional, cell-based
Method in brief: (§2)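 Xenopus laevis oocytes injected with rat brain RNA, kept at 18 °C ≥3 days, voltage-clamped at -80 mV. Bath saline: 120 mM NaCl, 2 mM KCl, 1.8 mM CaCl2, 10 mM HEPES pH 7.5. 100 µM kainic acid perfused 120 s, antagonist co-applied 40-80 s. IC50 from decrease of kainate-evoked current.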

[4] = Tested for antagonist activity on non-NMDAR expressed in Xenopus Oocytes from rat brain mRNA.; format: functional, cell-based; method in brief: as §2

T1 sequence (P02708 whole entry): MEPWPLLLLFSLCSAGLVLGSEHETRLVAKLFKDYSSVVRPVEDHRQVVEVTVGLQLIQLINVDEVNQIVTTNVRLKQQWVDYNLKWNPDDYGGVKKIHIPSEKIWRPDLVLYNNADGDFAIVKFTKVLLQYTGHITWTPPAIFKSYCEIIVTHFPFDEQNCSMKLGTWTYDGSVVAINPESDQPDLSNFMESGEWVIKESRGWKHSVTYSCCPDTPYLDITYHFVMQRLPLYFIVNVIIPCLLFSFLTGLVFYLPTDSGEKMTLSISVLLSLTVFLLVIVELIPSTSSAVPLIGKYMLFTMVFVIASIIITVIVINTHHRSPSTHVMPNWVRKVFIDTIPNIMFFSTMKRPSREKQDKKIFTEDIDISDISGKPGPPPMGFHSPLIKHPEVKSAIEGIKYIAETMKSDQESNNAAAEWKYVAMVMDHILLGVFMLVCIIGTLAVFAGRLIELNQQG
T1 sequence (P07510 whole entry): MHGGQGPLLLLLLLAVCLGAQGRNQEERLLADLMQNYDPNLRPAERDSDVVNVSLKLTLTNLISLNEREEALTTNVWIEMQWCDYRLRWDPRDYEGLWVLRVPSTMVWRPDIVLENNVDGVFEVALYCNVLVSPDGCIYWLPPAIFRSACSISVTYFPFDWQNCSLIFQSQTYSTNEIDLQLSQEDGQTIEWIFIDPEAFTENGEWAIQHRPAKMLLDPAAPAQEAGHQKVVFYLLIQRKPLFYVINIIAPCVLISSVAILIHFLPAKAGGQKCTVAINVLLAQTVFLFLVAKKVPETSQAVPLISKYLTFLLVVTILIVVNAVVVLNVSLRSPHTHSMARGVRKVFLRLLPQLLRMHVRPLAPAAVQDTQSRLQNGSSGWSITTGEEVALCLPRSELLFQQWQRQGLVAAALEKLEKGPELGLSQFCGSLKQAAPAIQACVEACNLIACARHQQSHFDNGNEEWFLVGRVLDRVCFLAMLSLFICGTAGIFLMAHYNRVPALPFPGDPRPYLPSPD
T1 sequence (P11230 whole entry): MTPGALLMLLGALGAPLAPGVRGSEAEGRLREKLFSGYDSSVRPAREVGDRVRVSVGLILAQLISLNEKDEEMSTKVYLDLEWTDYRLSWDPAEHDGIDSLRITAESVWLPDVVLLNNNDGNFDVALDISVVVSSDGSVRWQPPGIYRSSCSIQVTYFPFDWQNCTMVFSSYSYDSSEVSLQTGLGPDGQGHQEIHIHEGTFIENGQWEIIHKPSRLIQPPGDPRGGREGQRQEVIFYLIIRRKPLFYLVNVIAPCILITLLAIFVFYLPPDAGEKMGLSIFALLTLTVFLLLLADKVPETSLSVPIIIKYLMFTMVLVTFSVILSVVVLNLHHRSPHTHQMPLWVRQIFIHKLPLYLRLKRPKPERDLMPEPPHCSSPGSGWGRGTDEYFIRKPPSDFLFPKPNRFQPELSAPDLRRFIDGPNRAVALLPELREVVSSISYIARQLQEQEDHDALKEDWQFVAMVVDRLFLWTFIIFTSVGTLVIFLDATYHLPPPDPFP
T1 sequence (Q07001 whole entry): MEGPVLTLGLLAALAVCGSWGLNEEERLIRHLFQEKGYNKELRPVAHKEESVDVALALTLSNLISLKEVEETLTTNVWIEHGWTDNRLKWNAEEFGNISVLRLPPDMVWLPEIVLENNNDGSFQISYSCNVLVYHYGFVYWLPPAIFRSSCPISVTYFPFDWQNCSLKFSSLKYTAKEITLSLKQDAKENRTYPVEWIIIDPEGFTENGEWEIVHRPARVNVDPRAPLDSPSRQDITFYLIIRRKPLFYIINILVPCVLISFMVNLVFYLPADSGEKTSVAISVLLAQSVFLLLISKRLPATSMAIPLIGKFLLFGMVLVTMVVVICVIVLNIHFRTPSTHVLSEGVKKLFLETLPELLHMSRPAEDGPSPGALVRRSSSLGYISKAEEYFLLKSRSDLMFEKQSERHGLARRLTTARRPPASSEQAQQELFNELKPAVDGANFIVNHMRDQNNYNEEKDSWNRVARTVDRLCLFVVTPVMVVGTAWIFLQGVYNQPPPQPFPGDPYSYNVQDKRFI

For `CCCC(=O)N[C@@H](Cc1cccc(O)c1)C(=O)NCCCNCCCCNCCCN`, the IC50 [1] was 117 µM and the IC50 [2] was > 1000 µM.
For `NCCCNCCCCNCCCNC(=O)[C@H](Cc1cccc(O)c1)NC(=O)CC1CCCCC1`, the IC50 [1] was 5.33 µM and the IC50 [2] was 59.8 µM.
With `CCCC(=O)N[C@@H](Cc1ccc(O)cc1)C(=O)NCCCOCCCCOCCCN` the IC50 [1] was 10.9 µM, the IC50 [2] was 72.7 µM and the IC50 [3] was > 100 µM.
For `NCCCCCCCCCCCCNC(=O)[C@H](Cc1cccc(O)c1)NC(=O)Cc1ccccc1`, the IC50 [1] was 8.05 µM and the IC50 [2] was 105 µM.
Compound `NCCCNCCCCNCCCNC(=O)[C@H](Cc1ccc(O)cc1)NC(=O)CC1CCCCC1` has an IC50 [1] of 13.2 µM, an IC50 [2] of 86.9 µM and an IC50 [4] of 0.18 µM.
In the case of `NCCCCCCCCCCCCNC(=O)[C@H](Cc1ccc(O)cc1)NC(=O)CC1CCCCC1`, the IC50 [1] is reported as 151 µM and the IC50 [2] is reported as > 1000 µM.
`CCCC(=O)N[C@@H](Cc1ccc(O)cc1)C(=O)NCCCNCCCCNCCCN` [PHILANTHOTOXIN 343] showed an IC50 [1] of 11.8 µM, an IC50 [2] of 56.7 µM and an IC50 [3] of 0.75 µM.
`NCCCOCCCCOCCCNC(=O)[C@H](Cc1ccc(O)cc1)NC(=O)Cc1ccccc1` showed an IC50 [1] of 12.6 µM and an IC50 [2] of 35 µM.
In the case of `CCCC(=O)N[C@@H](Cc1cccc(O)c1)C(=O)NCCCOCCCCOCCCN`, the IC50 [1] is reported as 42.6 µM and the IC50 [2] is reported as 110 µM.
Compound `CCCC(=O)N[C@@H](Cc1cccc(O)c1)C(=O)NCCCCCCCCCCCCN` has an IC50 [1] of 2.43 µM and an IC50 [2] of 104 µM.
For `NCCCOCCCCOCCCNC(=O)[C@H](Cc1cccc(O)c1)NC(=O)Cc1ccccc1`, the IC50 [1] was 25.3 µM and the IC50 [2] was 50.9 µM.
In the case of `NCCCNCCCCNCCCNC(=O)[C@H](Cc1ccc(O)cc1)NC(=O)Cc1ccccc1`, the IC50 [1] is reported as 22.3 µM, the IC50 [2] is reported as 249 µM and the IC50 [4] is reported as 0.015 µM.
`NCCCCCCCCCCCCNC(=O)[C@H](Cc1ccc(O)cc1)NC(=O)Cc1ccccc1` gave an IC50 [1] of 17.2 µM and an IC50 [2] of 388 µM.
Compound `NCCCNCCCCNCCCNC(=O)[C@H](Cc1cccc(O)c1)NC(=O)Cc1ccccc1` has an IC50 [1] of 10.1 µM and an IC50 [2] of 98.2 µM.
For `NCCCOCCCCOCCCNC(=O)[C@H](Cc1cccc(O)c1)NC(=O)CC1CCCCC1`, the IC50 [1] was 4.47 µM and the IC50 [2] was 30.7 µM.
Compound `NCCCOCCCCOCCCNC(=O)[C@H](Cc1ccc(O)cc1)NC(=O)CC1CCCCC1` has an IC50 [1] of 5.69 µM and an IC50 [2] of 25.9 µM.
In the case of `CCCC(=O)N[C@@H](Cc1ccc(O)cc1)C(=O)NCCCCCCCCCCCCN`, the IC50 [1] is reported as 0.79 µM, the IC50 [2] is reported as 15.1 µM and the IC50 [3] is reported as > 100 µM.
